Measurements from ChEMBL document CHEMBL1145430, “Synthesis and simple 18F-labeling of 3-fluoro-5-(2-(2-(fluoromethyl)thiazol-4-yl)ethynyl)benzonitrile as a high affinity radioligand for imaging monkey brain metabotropic glutamate subtype-5 receptors with positron emission tomography” (J Med Chem, 2007).
pIC50, pKi: −log10 of the molar value.

Key:
[1] = target: 5-hydroxytryptamine receptor 1A (Homo sapiens, UniProt P08908); assay: Displacement of [3H]8-OH-DPAT from 5HT1A receptor
[2] = target: 5-hydroxytryptamine receptor 1B (Homo sapiens, UniProt P28222); assay: Displacement of [3H]GR-125743 from 5HT1B receptor
[3] = target: 5-hydroxytryptamine receptor 1D (Homo sapiens, UniProt P28221); assay: Displacement of [3H]GR-125743 from 5HT1D receptor
[4] = target: 5-hydroxytryptamine receptor 1E (Homo sapiens, UniProt P28566); assay: Displacement of [3H]5-HT from 5HT1E receptor
[5] = target: 5-hydroxytryptamine receptor 2A (Homo sapiens, UniProt P28223); assay: Displacement of [3H]ketanserin from 5HT2A receptor
[6] = target: 5-hydroxytryptamine receptor 2B (Homo sapiens, UniProt P41595); assay: Displacement of [3H]LSD from 5HT2B receptor
[7] = target: 5-hydroxytryptamine receptor 2C (Homo sapiens, UniProt P28335); assay: Displacement of [3H]mesulergine from 5HT2C receptor
[8] = target: Serotonin 3 (5-HT3) receptor; assay: Displacement of [3H]zacopride from 5HT3 receptor; type: protein-complex assay, Homo sapiens
[9] = target: 5-hydroxytryptamine receptor 5A (Homo sapiens, UniProt P47898); assay: Displacement of [3H]LSD from 5HT5A receptor
[10] = target: 5-hydroxytryptamine receptor 6 (Homo sapiens, UniProt P50406); assay: Displacement of [3H]LSD from 5HT6 receptor
[11] = target: 5-hydroxytryptamine receptor 7 (Homo sapiens, UniProt P34969); assay: Displacement of [3H]LSD from 5HT7 receptor
[12] = Lipophilicity, log D of the compound; type: physicochemical; settings: octanol/water
Summary of the method: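 Partition of the [18F]-labeled radioligand between n-octanol and sodium phosphate buffer (0.15 M, pH 7.4) was measured, following a general method described earlier.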

[13] = target: Metabotropic glutamate receptor 5 (Rattus norvegicus, UniProt P31424); assay: Displacement of […] from mGluR5 in rat brain membrane; type: cell membranes
Summary of the method: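 Competition binding against [³H]MPEPy in rat whole-brain membranes (minus cerebellum and brainstem), homogenized in 50 mM Tris-HCl/saline pH 7.5, pelleted at 39 800 g. Membranes 5 mg/800 µL final. Competitor from 10 mM ethanol stock, final 0.01 nM to 1 mM. Incubated 1 h at 22 °C, filtered on PEI-soaked GF/B, washed with cold saline, scintillation counted. Three determinations.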

[14] = target: Metabotropic glutamate receptor 1 (Homo sapiens, UniProt Q13255); assay: Binding affinity at mGluR1
[15] = target: Metabotropic glutamate receptor 2 (Homo sapiens, UniProt Q14416); assay: Binding affinity at mGluR2
[16] = target: Metabotropic glutamate receptor 4 (Homo sapiens, UniProt Q14833); assay: Binding affinity at mGluR4
[17] = target: Metabotropic glutamate receptor 6 (Homo sapiens, UniProt O15303); assay: Binding affinity at mGluR6
[18] = target: Metabotropic glutamate receptor 8 (Homo sapiens, UniProt O00222); assay: Binding affinity at mGluR8
[19] = target: Alpha-1A adrenergic receptor (Homo sapiens, UniProt P35348); assay: Displacement of [3H]prazosin from adrenergic alpha-1A receptor
[20] = target: Alpha-1B adrenergic receptor (Homo sapiens, UniProt P35368); assay: Displacement of [3H]prazosin from adrenergic alpha-1B receptor
[21] = target: Alpha-2A adrenergic receptor (Homo sapiens, UniProt P08913); assay: Displacement of [3H][…] from adrenergic alpha2A receptor
[22] = target: Alpha-2B adrenergic receptor (Homo sapiens, UniProt P18089); assay: Displacement of [3H][…] from adrenergic alpha-2B receptor
[23] = target: Alpha-2C adrenergic receptor (Homo sapiens, UniProt P18825); assay: Displacement of [3H][…] from adrenergic alpha-2C receptor
[24] = target: Beta-1 adrenergic receptor (Homo sapiens, UniProt P08588); assay: Displacement of [125I]pindolol from adrenergic beta-1 receptor
[25] = target: Beta-2 adrenergic receptor (Homo sapiens, UniProt P07550); assay: Displacement of [125I]pindolol from adrenergic beta-2 receptor
[26] = target: D(1A) dopamine receptor (Homo sapiens, UniProt P21728); assay: Displacement of [3H]SCH-23390 from dopamine D1 receptor
[27] = target: D(2) dopamine receptor (Homo sapiens, UniProt P14416); assay: Displacement of [3H]N-methylspiperone from dopamine D2 receptor
[28] = target: D(3) dopamine receptor (Homo sapiens, UniProt P35462); assay: Displacement of [3H]N-methylspiperone from dopamine D3 receptor
[29] = target: D(4) dopamine receptor (Homo sapiens, UniProt P21917); assay: Displacement of [3H]N-methylspiperone from dopamine D4 receptor
[30] = target: D(1B) dopamine receptor (Homo sapiens, UniProt P21918); assay: Displacement of radiolabeled SKF-38393 from dopamine D5 receptor
[31] = target: Sigma non-opioid intracellular receptor 1 (Homo sapiens, UniProt Q99720); assay: Binding affinity to sigma1 receptor
[32] = Displacement of [3H]MK-801 from NMDA receptor; set-up: species or system Homo sapiens
[33] = target: Muscarinic acetylcholine receptor M1 (Homo sapiens, UniProt P11229); assay: Displacement of [3H]QNB from muscarinic M1 receptor
[34] = target: Muscarinic acetylcholine receptor M2 (Homo sapiens, UniProt P08172); assay: Displacement of [3H]QNB from muscarinic M2 receptor
[35] = target: Muscarinic acetylcholine receptor M3 (Homo sapiens, UniProt P20309); assay: Displacement of [3H]QNB from muscarinic M3 receptor
[36] = target: Muscarinic acetylcholine receptor M4 (Homo sapiens, UniProt P08173); assay: Displacement of [3H]QNB from muscarinic M4 receptor
[37] = target: Muscarinic acetylcholine receptor M5 (Homo sapiens, UniProt P08912); assay: Displacement of [3H]QNB from muscarinic M5 receptor
[38] = target: Delta-type opioid receptor (Homo sapiens, UniProt P41143); assay: Displacement of [3H]DADLE from delta opioid receptor
[39] = target: Mu-type opioid receptor (Homo sapiens, UniProt P35372); assay: Displacement of [3H]diprenorphine from mu opioid receptor
[40] = target: Kappa-type opioid receptor (Homo sapiens, UniProt P41145); assay: Displacement of [3H]bremazocine from kappa opioid receptor
[41] = target: Sodium-dependent dopamine transporter (Homo sapiens, UniProt Q01959); assay: Displacement of [3H]WIN-35428 from DAT
[42] = target: Sodium-dependent noradrenaline transporter (Homo sapiens, UniProt P23975); assay: Displacement of [3H]nisoxitine from NET
[43] = target: Sodium-dependent serotonin transporter (Homo sapiens, UniProt P31645); assay: Displacement of [3H]citalopram from SERT
[44] = target: Histamine H1 receptor (Homo sapiens, UniProt P35367); assay: Binding affinity to histamine H1 receptor
[45] = target: Histamine H2 receptor (Homo sapiens, UniProt P25021); assay: Binding affinity to from histamine H2 receptor
[46] = target: Histamine H3 receptor (Homo sapiens, UniProt Q9Y5N1); assay: Binding affinity to histamine H3 receptor
[47] = target: Histamine H4 receptor (Homo sapiens, UniProt Q9H3N8); assay: Binding affinity to histamine H4 receptor
[48] = Stability in phosphate buffered saline at pH 7.4 after 71 mins; type: physicochemical; settings: buffer, pH 7.4, 71 min
Summary of the method: (§1)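 The radioligand was dissolved in water, sampled at 34, 48 and 159 min, and analyzed at once by reverse-phase radio-HPLC (Novapak C-18, MeOH–H2O–Et3N 70:30:0.1, 2.0 mL/min). A second solution in 0.9% saline containing 0.15 mM phosphoric acid was sampled at 54 and 71 min and analyzed the same way.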

[49] = tested on: Plasma; assay: Stability in rhesus monkey plasma at 5 uCi after 168 mins; type: ADME, cell-free, Macaca mulatta; settings: 2.8 h
Summary of the method: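 Plasma was obtained by spinning whole monkey blood at 1800 g for 5 min. Plasma (1.0 mL) was incubated with 5 μCi radioligand at room temperature for 168 min, and a sample was analyzed by reverse-phase radio-HPLC.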

[50] = Stability in human whole blood at 2 uCi; type: ADME, tissue-based; settings: read-out: Stability
Summary of the method: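 Radioligand (2 μCi) was added to human whole blood (2.0 mL) at 23 °C and sampled at 10-90 min. Each sample was mixed with acetonitrile spiked with carrier and with KF (0.5 M), counted and centrifuged at 10 000 g for 1 min. The supernatant was analyzed by radio-HPLC.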

[51] = Stability in aqueous solution after 159 mins; type: physicochemical; settings: buffer, 2.65 h; summary of the method: as §1
[52] = Stability in rhesus monkey brain at 100 uCi in 37 degC after 90 mins; type: ADME, tissue-based, Macaca mulatta
Summary of the method: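 Monkey brain tissue (3.34 g, stored at -70 °C for 1 year) was homogenized on ice with about 100 μCi radioligand, incubated at 37 °C and sampled at 5-90 min. Samples were taken into acetonitrile spiked with carrier plus 0.5 M KF, counted and centrifuged at 10 000 g for 1 min. Supernatants went to HPLC, and pellets were counted to give recovery.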

[53] = Stability in human brain at 50 uCi in 37 degC after 3 hrs; type: ADME, tissue-based
Summary of the method: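 Human brain tissue (1.76 g) was homogenized in ice-cold saline (3 mL), then mixed with about 50 μCi radioligand in ethanol–water 1:1. The mixture was incubated at 37 °C and sampled at 5-180 min. Samples were taken into carrier-spiked acetonitrile plus 0.5 M KF, counted and centrifuged at 10 000 g. Supernatants went to HPLC, and pellets were counted to give recovery.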

[54] = tested on: Brain; assay: Drug uptake in rhesus monkey brain at 4 mCi, iv; type: ADME, organism-based, Macaca mulatta; settings: in vivo
Summary of the method: (§2)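 Anesthetized rhesus monkey (~10 kg; ketamine, propofol, isoflurane) given [18F] radioligand 4.0 mCi i.v. Imaged on HRRT with attenuation and scatter correction. Regional time–activity curves from MRI-coregistered regions of interest, expressed as %SUV (normalized for injected activity and body weight). Hippocampal uptake averaged over 60–120 min.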

[55] = tested on: Hippocampus; assay: Drug uptake in rhesus monkey hippocampus at 4 mCi, iv after 60 to 120 mins; type: ADME, organism-based, Macaca mulatta; settings: in vivo; summary of the method: as §2
[56] = tested on: Hippocampus; assay: Drug uptake in rhesus monkey hippocampus at 4 mCi, iv in presence of 6-methyl-2-(phenylethynyl)-pyridine after 60 to 120 mins; type: ADME, organism-based, Macaca mulatta; settings: in vivo
Summary of the method: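 Same rhesus monkey on a separate day, given blocker 5 mg/kg i.v. in saline with 10% ethanol 15 min before [18F] radioligand (3.8 mCi i.v.). HRRT PET. Regional uptake expressed as %SUV from MRI-coregistered regions of interest, averaged over 60–120 min.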

[57] = tested on: Striatum; assay: Drug uptake in rhesus monkey striatum at 4 mCi, iv after 60 to 120 mins; type: ADME, organism-based, Macaca mulatta; settings: in vivo
Summary of the method: (§3)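 Rhesus monkey (~10 kg) anesthetized with ketamine (10 mg/kg, i.m.) and propofol (5 mg/kg, i.v.), then isoflurane 1.0-4.0% in oxygen; body temperature 37-37.5 °C. Radioligand given i.v. and imaged on HRRT PET with attenuation and scatter correction. For blockade, MPEP/MTEP (5 mg/kg, i.v., in saline with 10% ethanol) given 15 min before tracer in the same monkey. Striatal ROI expressed as %SUV (normalized to injected activity and body weight) over 60-120 min.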

[58] = tested on: Striatum; assay: Drug uptake in rhesus monkey striatum at 4 mCi, iv in presence of 6-methyl-2-(phenylethynyl)-pyridine after 60 to 120 mins; type: ADME, organism-based, Macaca mulatta; settings: in vivo; summary of the method: as §3
[59] = tested on: Blood; assay: Biodistribution in rhesus monkey blood at 4 mCi, iv after180 mins; type: ADME, organism-based, Macaca mulatta; settings: in vivo, 3 h
Summary of the method: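 Anesthetized rhesus monkey given [18F] radioligand i.v. Heparinized blood drawn at 1 min intervals to 5 min, then at 10, 25, 40, 60, 90, 120 and 180 min, and kept on ice. Centrifuged 1800 g for 1.5 min. Plasma and cells γ-counted to give the partition of radioactivity into the cellular fraction.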

Chain of Metabotropic glutamate receptor 5 (P31424 whole entry): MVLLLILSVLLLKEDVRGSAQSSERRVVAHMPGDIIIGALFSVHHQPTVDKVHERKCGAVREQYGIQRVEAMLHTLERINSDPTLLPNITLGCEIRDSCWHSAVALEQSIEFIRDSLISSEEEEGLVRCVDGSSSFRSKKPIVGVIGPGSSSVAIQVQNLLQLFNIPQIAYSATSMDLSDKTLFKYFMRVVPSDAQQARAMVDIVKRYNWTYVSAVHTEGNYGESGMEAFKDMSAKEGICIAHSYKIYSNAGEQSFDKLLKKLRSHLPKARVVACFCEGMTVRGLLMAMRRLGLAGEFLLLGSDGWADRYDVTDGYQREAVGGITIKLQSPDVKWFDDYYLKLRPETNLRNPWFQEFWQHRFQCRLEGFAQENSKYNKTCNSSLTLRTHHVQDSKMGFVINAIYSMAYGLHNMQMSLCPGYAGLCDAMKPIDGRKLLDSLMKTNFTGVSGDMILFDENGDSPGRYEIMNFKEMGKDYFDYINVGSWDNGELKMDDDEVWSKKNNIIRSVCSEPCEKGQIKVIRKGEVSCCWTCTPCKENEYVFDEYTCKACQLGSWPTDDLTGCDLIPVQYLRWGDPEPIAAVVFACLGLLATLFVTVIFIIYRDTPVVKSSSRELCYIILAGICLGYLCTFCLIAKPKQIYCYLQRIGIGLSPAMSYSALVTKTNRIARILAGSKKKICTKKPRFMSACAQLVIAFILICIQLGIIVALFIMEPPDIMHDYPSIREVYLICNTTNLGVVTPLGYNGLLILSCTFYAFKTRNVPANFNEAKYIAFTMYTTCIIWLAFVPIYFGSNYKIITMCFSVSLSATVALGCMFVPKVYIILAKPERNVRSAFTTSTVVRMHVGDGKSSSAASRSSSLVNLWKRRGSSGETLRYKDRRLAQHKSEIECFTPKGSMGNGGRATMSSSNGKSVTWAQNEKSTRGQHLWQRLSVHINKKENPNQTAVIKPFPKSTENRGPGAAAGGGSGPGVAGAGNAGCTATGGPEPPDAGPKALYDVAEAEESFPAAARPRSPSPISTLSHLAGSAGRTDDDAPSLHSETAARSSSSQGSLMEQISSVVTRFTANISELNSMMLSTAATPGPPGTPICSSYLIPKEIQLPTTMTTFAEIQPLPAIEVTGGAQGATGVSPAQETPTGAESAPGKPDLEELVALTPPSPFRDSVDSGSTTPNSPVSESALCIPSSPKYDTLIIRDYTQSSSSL
Chain of D(3) dopamine receptor (P35462 whole entry): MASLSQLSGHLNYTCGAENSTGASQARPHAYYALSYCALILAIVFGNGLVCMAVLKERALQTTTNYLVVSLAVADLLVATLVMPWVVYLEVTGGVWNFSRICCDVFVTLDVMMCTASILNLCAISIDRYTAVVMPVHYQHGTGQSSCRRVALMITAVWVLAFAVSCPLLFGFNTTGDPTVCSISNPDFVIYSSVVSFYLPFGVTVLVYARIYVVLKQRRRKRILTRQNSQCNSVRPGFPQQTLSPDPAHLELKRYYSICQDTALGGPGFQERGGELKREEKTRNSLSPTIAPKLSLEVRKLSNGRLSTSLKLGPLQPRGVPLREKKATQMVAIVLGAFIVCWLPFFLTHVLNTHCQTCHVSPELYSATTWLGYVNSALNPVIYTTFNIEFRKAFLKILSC
Chain of Sodium-dependent serotonin transporter (P31645 whole entry): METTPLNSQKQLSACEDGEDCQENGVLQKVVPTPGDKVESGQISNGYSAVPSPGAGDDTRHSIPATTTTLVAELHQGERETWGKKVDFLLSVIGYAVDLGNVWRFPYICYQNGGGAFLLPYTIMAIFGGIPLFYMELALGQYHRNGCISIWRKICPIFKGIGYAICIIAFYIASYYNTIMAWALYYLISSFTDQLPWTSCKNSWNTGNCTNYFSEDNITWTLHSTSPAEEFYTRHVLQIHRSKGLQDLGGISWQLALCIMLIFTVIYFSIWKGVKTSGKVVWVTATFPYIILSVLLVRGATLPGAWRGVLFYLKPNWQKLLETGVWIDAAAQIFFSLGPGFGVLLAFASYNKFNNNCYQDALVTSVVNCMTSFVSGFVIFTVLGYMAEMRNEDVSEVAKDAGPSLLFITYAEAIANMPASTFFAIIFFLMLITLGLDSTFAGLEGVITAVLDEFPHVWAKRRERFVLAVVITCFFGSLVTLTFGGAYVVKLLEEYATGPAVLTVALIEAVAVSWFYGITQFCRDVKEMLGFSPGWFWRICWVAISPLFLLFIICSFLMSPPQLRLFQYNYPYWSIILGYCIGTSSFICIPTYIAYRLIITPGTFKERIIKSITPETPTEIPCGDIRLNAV
Chain of Alpha-2C adrenergic receptor (P18825 whole entry): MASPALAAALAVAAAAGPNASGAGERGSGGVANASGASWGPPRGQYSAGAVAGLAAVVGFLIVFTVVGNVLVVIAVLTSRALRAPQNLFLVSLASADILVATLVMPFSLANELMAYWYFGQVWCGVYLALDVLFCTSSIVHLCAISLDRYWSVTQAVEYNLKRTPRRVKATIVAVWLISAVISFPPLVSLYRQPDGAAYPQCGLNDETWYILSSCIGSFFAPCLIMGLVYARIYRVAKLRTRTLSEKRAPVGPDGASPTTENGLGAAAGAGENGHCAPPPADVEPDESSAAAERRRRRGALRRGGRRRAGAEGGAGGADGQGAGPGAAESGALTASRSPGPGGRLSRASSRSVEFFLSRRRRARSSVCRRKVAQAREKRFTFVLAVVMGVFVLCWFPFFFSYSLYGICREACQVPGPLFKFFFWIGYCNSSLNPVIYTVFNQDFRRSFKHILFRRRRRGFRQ
Chain of 5-hydroxytryptamine receptor 1A (P08908 whole entry): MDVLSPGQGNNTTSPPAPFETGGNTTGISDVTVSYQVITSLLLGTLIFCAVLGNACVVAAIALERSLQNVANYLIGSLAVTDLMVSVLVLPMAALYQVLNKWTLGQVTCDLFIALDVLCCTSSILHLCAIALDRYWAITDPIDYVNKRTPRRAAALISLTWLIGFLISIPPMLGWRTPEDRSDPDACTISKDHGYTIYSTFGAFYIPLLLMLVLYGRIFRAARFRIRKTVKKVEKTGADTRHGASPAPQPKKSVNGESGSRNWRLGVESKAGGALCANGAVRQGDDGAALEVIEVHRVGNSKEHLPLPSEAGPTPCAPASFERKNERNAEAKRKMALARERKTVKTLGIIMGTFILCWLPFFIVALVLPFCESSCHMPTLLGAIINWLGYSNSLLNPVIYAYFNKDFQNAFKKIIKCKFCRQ
Chain of 5-hydroxytryptamine receptor 5A (P47898 whole entry): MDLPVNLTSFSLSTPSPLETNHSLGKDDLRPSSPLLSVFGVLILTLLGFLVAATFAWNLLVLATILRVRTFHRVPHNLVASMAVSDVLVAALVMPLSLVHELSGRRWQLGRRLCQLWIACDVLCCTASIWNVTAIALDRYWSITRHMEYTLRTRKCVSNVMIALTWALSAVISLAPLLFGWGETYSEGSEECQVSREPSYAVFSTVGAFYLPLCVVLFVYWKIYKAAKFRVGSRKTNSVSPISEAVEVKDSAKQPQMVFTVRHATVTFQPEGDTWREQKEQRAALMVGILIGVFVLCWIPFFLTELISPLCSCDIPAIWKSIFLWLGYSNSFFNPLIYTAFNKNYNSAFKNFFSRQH
Chain of Sodium-dependent dopamine transporter (Q01959 whole entry): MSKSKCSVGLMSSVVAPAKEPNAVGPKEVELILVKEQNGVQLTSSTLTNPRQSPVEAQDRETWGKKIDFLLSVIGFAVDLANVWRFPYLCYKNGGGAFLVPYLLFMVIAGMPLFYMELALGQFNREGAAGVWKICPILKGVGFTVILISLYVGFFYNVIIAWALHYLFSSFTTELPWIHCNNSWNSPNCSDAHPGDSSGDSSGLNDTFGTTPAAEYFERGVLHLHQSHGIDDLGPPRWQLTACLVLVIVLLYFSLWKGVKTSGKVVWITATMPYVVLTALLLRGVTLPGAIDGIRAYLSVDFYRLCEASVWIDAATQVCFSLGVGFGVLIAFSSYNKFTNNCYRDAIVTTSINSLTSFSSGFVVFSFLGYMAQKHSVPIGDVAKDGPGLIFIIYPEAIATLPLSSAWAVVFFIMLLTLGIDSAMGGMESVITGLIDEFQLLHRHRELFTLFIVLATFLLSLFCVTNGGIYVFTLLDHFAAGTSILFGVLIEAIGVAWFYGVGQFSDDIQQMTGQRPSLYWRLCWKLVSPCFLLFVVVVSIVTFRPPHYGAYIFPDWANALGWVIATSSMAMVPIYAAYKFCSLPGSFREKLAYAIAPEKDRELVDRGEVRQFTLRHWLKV
Chain of Metabotropic glutamate receptor 6 (O15303 whole entry): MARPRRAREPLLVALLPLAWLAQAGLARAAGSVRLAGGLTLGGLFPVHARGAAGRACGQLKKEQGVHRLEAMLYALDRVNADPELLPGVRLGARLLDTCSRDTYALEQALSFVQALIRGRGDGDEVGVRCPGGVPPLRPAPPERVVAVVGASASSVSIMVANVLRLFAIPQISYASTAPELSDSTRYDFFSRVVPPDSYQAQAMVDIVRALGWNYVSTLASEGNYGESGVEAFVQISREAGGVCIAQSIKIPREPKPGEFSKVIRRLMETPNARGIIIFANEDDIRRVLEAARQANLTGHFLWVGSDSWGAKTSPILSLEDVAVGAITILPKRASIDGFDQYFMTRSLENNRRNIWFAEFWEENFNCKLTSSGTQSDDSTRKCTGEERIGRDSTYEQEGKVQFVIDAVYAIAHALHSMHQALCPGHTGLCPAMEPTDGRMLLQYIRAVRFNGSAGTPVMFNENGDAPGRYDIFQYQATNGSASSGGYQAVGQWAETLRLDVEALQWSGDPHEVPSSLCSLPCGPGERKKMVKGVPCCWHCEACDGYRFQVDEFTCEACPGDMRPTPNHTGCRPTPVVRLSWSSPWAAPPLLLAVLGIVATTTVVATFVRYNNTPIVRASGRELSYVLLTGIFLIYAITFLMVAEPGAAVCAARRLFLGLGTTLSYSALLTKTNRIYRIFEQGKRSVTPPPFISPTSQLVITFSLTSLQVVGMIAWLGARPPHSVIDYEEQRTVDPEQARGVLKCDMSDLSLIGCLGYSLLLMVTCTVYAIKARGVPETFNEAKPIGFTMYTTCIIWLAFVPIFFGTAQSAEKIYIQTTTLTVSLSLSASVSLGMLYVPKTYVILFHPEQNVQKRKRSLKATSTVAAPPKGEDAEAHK

N#Cc1cc(F)cc(C#Cc2csc(CF)n2)c1
10.44: pIC50 [13]
2.18: logD [12]
< 5.00: pKi [1] | pKi [2] | pKi [3] | pKi [4] | pKi [5] | pKi [6] | pKi [7] | pKi [8] | pKi [9] | pKi [10] | pKi [11] | pKi [14] | pKi [15] | pKi [16] | pKi [17] | pKi [18] | pKi [19] | pKi [20] | pKi [21] | pKi [22] | pKi [23] | pKi [24] | pKi [25] | pKi [26] | pKi [27] | pKi [28] | pKi [29] | pKi [30] | pKi [31] | pKi [32] | pKi [33] | pKi [34] | pKi [35] | pKi [36] | pKi [37] | pKi [38] | pKi [39] | pKi [40] | pKi [41] | pKi [42] | pKi [43] | pKi [44] | pKi [45] | pKi [46] | pKi [47]

FCc1nc(C#Cc2cccc(F)c2)cs1
9.32: pIC50 [13]

COc1cccc(C#Cc2csc(CF)n2)c1
9.28: pIC50 [13]

N#Cc1cncc(C#Cc2csc(CF)n2)c1
9.64: pIC50 [13]

N#Cc1cc(F)cc(C#Cc2csc(C[18F])n2)c1
500%: Drug uptake [55] | Drug uptake [57]
33.9%: Drug uptake [59]
200%: Drug uptake [56] | Drug uptake [58]
Stable: Stability [48] | Stability [49] | Stability [51]
450%: Drug uptake [54]
98.6%: remaining at 3 h, 50 uCi [53]
98.2%: remaining at 1.5 h, 100 uCi [52]
> 98%: remaining at 2 uCi [50]

N#Cc1cccc(C#Cc2csc(CF)n2)c1
10.22: pIC50 [13]
